Test results taken from ChEMBL document CHEMBL3232758, “Synthesis and evaluation of carbon-linked analogs of dual orexin receptor antagonist filorexant” (Bioorg Med Chem Lett, 2014).
Converted amounts (≈) assume the structure as drawn. The source made the active and inactive calls. The calls are words filed in the database; no cut-off is given here.

Tests used:
Orexin receptor type 2 [1] = target: T1, Orexin receptor type 2 (Homo sapiens, UniProt O43614); test: Binding affinity to human OX2 receptor in cell membrane by in vitro radioligand binding assay; type: cell membranes
T1 sequence (O43614 whole entry): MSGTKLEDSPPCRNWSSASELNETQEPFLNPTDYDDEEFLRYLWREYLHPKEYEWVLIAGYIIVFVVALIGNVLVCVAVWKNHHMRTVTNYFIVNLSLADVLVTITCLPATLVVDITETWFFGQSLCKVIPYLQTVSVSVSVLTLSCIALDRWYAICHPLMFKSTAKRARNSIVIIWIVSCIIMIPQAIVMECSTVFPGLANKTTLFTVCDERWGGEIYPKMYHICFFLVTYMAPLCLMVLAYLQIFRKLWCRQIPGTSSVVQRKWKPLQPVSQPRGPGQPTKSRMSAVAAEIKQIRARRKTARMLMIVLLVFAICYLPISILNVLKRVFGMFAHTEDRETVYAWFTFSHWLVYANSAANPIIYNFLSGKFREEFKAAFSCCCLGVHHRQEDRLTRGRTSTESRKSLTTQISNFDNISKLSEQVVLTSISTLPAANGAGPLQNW
Summary of the method: (§1)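 Radioligand binding to membranes from human cells overexpressing OX1R or OX2R; affinity expressed as Ki.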

[2] = target: T2, Orexin/Hypocretin receptor type 1 (Homo sapiens, UniProt O43613); test: Binding affinity to human OX1 receptor in cell membrane by in vitro radioligand binding assay; type: cell membranes; summary of the method: as §1
T2 sequence (O43613 whole entry): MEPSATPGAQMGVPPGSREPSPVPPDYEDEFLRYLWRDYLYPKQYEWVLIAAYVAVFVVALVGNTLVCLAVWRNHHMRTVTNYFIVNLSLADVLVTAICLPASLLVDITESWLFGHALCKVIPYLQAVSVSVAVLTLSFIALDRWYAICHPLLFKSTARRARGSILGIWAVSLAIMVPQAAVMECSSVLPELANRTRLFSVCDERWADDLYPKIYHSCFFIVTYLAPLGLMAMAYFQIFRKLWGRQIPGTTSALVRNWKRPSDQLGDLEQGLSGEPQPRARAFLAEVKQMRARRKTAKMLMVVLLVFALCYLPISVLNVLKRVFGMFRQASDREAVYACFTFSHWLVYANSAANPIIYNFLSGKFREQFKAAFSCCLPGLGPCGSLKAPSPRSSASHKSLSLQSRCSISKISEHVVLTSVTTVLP

[3] = target: T2, Orexin/Hypocretin receptor type 1; test: Antagonist activity at human OX1 receptor assessed as Ca2+ flux by FLIPR assay; type: functional
Orexin receptor type 2 [4] = target: T1, Orexin receptor type 2; test: Antagonist activity at human OX2 receptor assessed as Ca2+ flux by FLIPR assay; type: functional
[5] = Lipophilicity, log D of the compound at pH 7 by HPLC analysis; type: physicochemical; conditions: buffer
Summary of the method: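 High-throughput HPLC logD at pH 7 using a reversed-phase C18 column, with phosphate-buffered saline pH 7 and acetonitrile as mobile phases. The system is calibrated with standards of published shake-flask logD, and logD is read from a linear regression of retention time against logD.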

Cytochrome P450 2D6 = Cytochrome P450 2D6 (Homo sapiens, UniProt P10635); test: Inhibition of CYP2D6 (unknown origin); type: ADME
Cytochrome P450 2D6, sequence (P10635 whole entry): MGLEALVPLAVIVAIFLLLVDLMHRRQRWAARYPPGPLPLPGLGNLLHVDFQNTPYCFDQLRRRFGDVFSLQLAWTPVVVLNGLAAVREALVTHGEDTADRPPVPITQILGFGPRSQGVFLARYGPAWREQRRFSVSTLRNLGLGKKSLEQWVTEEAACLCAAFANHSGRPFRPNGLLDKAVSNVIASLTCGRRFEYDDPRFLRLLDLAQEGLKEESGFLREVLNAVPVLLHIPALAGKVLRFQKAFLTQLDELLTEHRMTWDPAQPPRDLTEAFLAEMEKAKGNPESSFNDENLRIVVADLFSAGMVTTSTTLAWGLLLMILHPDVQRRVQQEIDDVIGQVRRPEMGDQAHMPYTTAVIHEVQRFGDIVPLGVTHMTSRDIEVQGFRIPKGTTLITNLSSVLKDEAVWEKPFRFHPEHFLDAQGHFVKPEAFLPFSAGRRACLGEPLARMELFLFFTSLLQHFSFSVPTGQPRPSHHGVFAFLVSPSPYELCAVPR

[6] = Clearance in iv dosed dog; type: ADME, organism-based, Canis lupus familiaris; conditions: in vivo
[7] = target: Voltage-gated inwardly rectifying potassium channel KCNH2 (Homo sapiens, UniProt Q12809); test: Inhibition of human ERG
Voltage-gated inwardly rectifying potassium channel KCNH2, sequence (Q12809 whole entry): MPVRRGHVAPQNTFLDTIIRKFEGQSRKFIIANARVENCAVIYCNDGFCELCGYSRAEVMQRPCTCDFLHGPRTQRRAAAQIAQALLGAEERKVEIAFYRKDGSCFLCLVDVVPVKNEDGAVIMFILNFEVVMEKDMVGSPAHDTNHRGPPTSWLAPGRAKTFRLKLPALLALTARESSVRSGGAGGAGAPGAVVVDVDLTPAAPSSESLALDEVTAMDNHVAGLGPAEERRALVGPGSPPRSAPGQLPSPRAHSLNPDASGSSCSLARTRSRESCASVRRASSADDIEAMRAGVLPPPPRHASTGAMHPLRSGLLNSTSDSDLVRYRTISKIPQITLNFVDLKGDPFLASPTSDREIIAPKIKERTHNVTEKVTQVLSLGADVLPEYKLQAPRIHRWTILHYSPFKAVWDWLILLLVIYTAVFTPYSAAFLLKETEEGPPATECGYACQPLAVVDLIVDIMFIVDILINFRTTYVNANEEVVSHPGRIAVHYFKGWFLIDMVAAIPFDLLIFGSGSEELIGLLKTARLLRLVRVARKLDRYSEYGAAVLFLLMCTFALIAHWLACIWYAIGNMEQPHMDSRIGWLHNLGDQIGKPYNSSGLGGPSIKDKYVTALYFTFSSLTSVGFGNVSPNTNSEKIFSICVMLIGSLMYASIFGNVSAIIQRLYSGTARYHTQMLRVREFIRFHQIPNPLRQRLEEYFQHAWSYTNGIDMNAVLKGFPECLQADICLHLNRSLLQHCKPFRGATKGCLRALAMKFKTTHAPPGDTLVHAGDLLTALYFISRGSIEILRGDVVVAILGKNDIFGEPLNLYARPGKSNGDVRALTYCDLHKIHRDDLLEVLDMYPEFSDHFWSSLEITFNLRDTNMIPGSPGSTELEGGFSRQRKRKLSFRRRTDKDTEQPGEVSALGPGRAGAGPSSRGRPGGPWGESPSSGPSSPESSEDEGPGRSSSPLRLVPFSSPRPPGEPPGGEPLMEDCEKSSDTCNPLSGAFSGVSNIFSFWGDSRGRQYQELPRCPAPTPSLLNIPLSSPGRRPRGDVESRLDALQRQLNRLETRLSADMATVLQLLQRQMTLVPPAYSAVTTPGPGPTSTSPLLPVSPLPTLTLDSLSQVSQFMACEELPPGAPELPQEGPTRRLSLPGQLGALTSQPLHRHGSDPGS

CYP3A4 = CYP3A4 (Homo sapiens, UniProt P08684); test: Time-dependent inhibition of CYP3A4 (unknown origin) assessed as IC50 shift ratio; type: ADME; conditions: read-out: Ratio IC50
CYP3A4, sequence (P08684 whole entry): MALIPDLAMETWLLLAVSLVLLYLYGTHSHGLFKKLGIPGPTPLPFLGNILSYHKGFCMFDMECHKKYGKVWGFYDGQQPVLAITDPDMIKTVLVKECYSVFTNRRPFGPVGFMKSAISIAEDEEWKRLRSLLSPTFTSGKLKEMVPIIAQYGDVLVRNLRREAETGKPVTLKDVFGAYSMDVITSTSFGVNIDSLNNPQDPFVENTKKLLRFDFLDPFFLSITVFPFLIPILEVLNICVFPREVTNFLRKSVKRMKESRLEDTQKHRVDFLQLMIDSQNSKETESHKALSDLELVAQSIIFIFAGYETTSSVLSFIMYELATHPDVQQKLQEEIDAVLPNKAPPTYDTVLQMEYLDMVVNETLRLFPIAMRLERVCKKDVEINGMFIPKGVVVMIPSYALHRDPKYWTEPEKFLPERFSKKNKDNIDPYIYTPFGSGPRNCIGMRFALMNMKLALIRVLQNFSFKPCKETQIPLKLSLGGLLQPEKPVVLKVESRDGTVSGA

Cytochrome P450 3A4 [8] = target: T3, Cytochrome P450 3A4 (Homo sapiens, UniProt P08684); test: Time-dependent inhibition of CYP3A4 (unknown origin); type: ADME; conditions: TDE = time-dependent effect
T3 sequence (P08684 whole entry): as above

Mus musculus [9] = test: Sleep promoting activity in wild type mouse sleep EEG model assessed as increase in REM sleep at 100 mg/kg, po administered during dark or active phase 4 hrs prior to lights on measured for 2 hrs following drug administration; type: functional, organism-based; parameters: dose 100 mg/kg
Summary of the method: (§2)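 Mice carried surgically implanted radiotelemetry transmitters recording EEG and EMG to score vigilance state; wildtype n = 5, OX2R knockout n = 6. Oral 100 mg/kg or vehicle (20% Vit. E TPGS) in a balanced cross-over, dosed in the dark (active) phase 4 h before lights on. Mean time per state was taken in 30 min intervals and compared by a linear mixed-effects repeated-measures t-test.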

Mus musculus [10] = test: Sleep promoting activity in wild type mouse sleep EEG model assessed as reduction of active wake at 100 mg/kg, po administered during dark or active phase 4 hrs prior to lights on measured during first 30 mins after drug administration; type: functional, organism-based; parameters: dose 100 mg/kg; summary of the method: as §2
Mus musculus [11] = test: Sleep promoting activity in wild type mouse sleep EEG model assessed as increase in delta sleep at 100 mg/kg, po administered during dark or active phase 4 hrs prior to lights on measured during first 30 mins after drug administration; type: functional, organism-based; parameters: dose 100 mg/kg; summary of the method: as §2
Mus musculus [12] = test: Sleep promoting activity in OX2 receptor knockout mouse at 100 mg/kg, po administered during dark or active phase 4 hrs prior to lights on; type: functional, organism-based; parameters: dose 100 mg/kg; summary of the method: as §2
[13] = Plasma protein binding in dog; type: ADME, cell-free, Canis lupus familiaris; conditions: read-out: PPB (converted)
Mus musculus [14] = test: Sleep promoting activity in wild type mouse sleep EEG model assessed as reduction of active wake at 100 mg/kg, po administered during dark or active phase 4 hrs prior to lights on measured for 2 hrs following drug administration; type: functional, organism-based; parameters: dose 100 mg/kg; summary of the method: as §2
Mus musculus [15] = test: Sleep promoting activity in wild type mouse sleep EEG model assessed as increase in REM sleep at 100 mg/kg, po administered during dark or active phase 4 hrs prior to lights on measured during first 30 mins after drug administration; type: functional, organism-based; parameters: dose 100 mg/kg; summary of the method: as §2
[16] = Plasma protein binding in human; type: ADME, cell-free; conditions: read-out: PPB (converted)
Mus musculus [17] = test: Sleep promoting activity in wild type mouse sleep EEG model assessed as increase in delta sleep at 100 mg/kg, po administered during dark or active phase 4 hrs prior to lights on measured for 2 hrs following drug administration; type: functional, organism-based; parameters: dose 100 mg/kg; summary of the method: as §2
[18] = Plasma concentration in mouse at 100 mg/kg, po; type: ADME, organism-based; parameters: dose 100 mg/kg, route oral
Mus musculus [19] = test: Sleep promoting activity in wild type mouse sleep EEG model assessed as duration of sleep at 100 mg/kg, po administered during dark or active phase 4 hrs prior to lights on; type: functional; summary of the method: as §2
[20] = Half life in iv dosed dog; type: ADME, organism-based, Canis lupus familiaris; conditions: in vivo
[21] = Solubility of the compound at pH 7 by HPLC analysis; type: physicochemical; conditions: buffer
Cytochrome P450 2C9 = Cytochrome P450 2C9 (Homo sapiens, UniProt P11712); test: Inhibition of CYP2C9 (unknown origin); type: ADME
Cytochrome P450 2C9, sequence (P11712 whole entry): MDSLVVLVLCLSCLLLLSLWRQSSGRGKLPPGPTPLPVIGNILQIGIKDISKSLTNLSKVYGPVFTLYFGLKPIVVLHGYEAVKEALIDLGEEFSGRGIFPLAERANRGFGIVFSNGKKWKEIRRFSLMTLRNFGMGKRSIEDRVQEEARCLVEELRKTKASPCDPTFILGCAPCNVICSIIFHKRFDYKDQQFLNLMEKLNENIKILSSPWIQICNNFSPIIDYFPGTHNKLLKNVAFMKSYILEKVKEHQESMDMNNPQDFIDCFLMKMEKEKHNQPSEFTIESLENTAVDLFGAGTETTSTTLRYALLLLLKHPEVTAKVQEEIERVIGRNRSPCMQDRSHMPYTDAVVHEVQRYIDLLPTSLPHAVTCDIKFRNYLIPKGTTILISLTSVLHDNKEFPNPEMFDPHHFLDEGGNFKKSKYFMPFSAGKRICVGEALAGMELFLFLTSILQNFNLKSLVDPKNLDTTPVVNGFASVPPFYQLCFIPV

Cytochrome P450 3A4 [22] = target: T3, Cytochrome P450 3A4; test: Inhibition of CYP3A4 (unknown origin); type: ADME

Cc1ccc(-n2nccn2)c(C(=O)N2C[C@H](C#Cc3cnccc3O)CC[C@H]2C)c1
Ki (Orexin receptor type 2 [1]): 7.5 nM
Ki [2]: 866 nM
IC50 [3]: 3880 nM
IC50 (Orexin receptor type 2 [4]): 52 nM

Cc1ccc(-n2nccn2)c(C(=O)N2C[C@H](C#Cc3ccnc(CO)c3)CC[C@H]2C)c1
Ki (Orexin receptor type 2 [1]): 25 nM
Ki [2]: 75 nM
IC50 [3]: 298 nM
IC50 (Orexin receptor type 2 [4]): 100 nM

Cc1ccc(-n2nccn2)c(C(=O)N2C[C@H](C#Cc3cc(CO)ccn3)CC[C@H]2C)c1
Ki (Orexin receptor type 2 [1]): 42 nM
Ki [2]: 76 nM

Cc1ccc(-n2nccn2)c(C(=O)N2C[C@H](C#Cc3ccncc3)CC[C@H]2C)c1
Ki (Orexin receptor type 2 [1]): 7 nM
Ki [2]: 26 nM

Cc1ccc(-n2nccn2)c(C(=O)N2C[C@H](C#Cc3cccnc3O)CC[C@H]2C)c1
Ki (Orexin receptor type 2 [1]): 24 nM
Ki [2]: 24 nM

Cc1ccc(-n2nccn2)c(C(=O)N2C[C@H](COc3ccc(F)cn3)CC[C@H]2C)c1
Ki (Orexin receptor type 2 [1]): 0.2 nM
Ki [2]: 1 nM
IC50 [3]: 16 nM
IC50 (Orexin receptor type 2 [4]): 15 nM

Cc1ccc(-n2nccn2)c(C(=O)N2C[C@H](C#Cc3cccnc3)CC[C@H]2C)c1
Ki (Orexin receptor type 2 [1]): 41 nM
Ki [2]: 107 nM
IC50 [3]: 83 nM
IC50 (Orexin receptor type 2 [4]): 28 nM

Cc1ccc(-n2nccn2)c(C(=O)N2C[C@H](C#Cc3cncc(CO)c3)CC[C@H]2C)c1
Ki (Orexin receptor type 2 [1]): 32 nM
Ki [2]: 108 nM

Cc1ccc(-n2nccn2)c(C(=O)N2C[C@H](C#Cc3cccc(CO)n3)CC[C@H]2C)c1
Ki (Orexin receptor type 2 [1]): 5.6 nM
Ki [2]: 18 nM
logD [5]: 2.1
IC50 [3]: 59 nM
IC50 (Orexin receptor type 2 [4]): 26 nM

Cc1ccc(-n2nccn2)c(C(=O)N2C[C@H](C#Cc3ccccn3)CC[C@H]2C)c1
Ki (Orexin receptor type 2 [1]): 11 nM
Ki [2]: 27 nM
IC50 [3]: 100 nM
IC50 (Orexin receptor type 2 [4]): 42 nM

Cc1ccc(-n2nccn2)c(C(=O)N2C[C@H](C#Cc3ccc(CO)cn3)CC[C@H]2C)c1
Ki (Orexin receptor type 2 [1]): 130 nM
Ki [2]: 211 nM

Cc1ccc(-n2nccn2)c(C(=O)N2C[C@H](/C=C/c3ccc(F)cn3)CC[C@H]2C)c1
Ki (Orexin receptor type 2 [1]): 3 nM
Ki [2]: 17 nM
IC50 [3]: 140 nM
IC50 (Orexin receptor type 2 [4]): 34 nM

Cc1ccc(-n2nccn2)c(C(=O)N2C[C@H](C#Cc3ccc(F)cn3)CC[C@H]2C)c1
INH (Cytochrome P450 2D6): > 50 µM
clearance [6]: 1.6 mL/min/kg
INH [7]: 23 µM
IC50 shift (CYP3A4): > 6.4
Ki (Orexin receptor type 2 [1]): 1.1 nM
Ki [2]: 1.1 nM
inhibition (INH) (Cytochrome P450 3A4 [8]): tde
Activity (Mus musculus [9]): Active
Activity (Mus musculus [10]): Active
Activity (Mus musculus [11]): Active
Activity (Mus musculus [12]): inactive
fraction unbound [13]: 0.039
logD [5]: 3.7
Activity (Mus musculus [14]): Active
Activity (Mus musculus [15]): Active
fraction unbound [16]: 0.009
IC50 [3]: 31 nM
IC50 (Orexin receptor type 2 [4]): 24 nM
Activity (Mus musculus [17]): Active
AUC [18]: 60 µM·h
Time (Mus musculus [19]): 2 h
half-life [20]: 2 h
solubility [21]: 124 µM (≈ 50 µg/mL)
INH (Cytochrome P450 2C9): 32 µM
IC50 (Cytochrome P450 3A4 [22]): > 50000 nM

Cc1ccc(-n2nccn2)c(C(=O)N2C[C@H](/C=C\c3ccc(F)cn3)CC[C@H]2C)c1
Ki (Orexin receptor type 2 [1]): 28 nM
Ki [2]: 135 nM
IC50 [3]: 706 nM
IC50 (Orexin receptor type 2 [4]): 417 nM

Cc1ccc(-n2nccn2)c(C(=O)N2C[C@H](CCc3ccc(F)cn3)CC[C@H]2C)c1
Ki (Orexin receptor type 2 [1]): 26 nM
Ki [2]: 470 nM
IC50 [3]: 861 nM
IC50 (Orexin receptor type 2 [4]): 145 nM

Cc1ccc(-n2nccn2)c(C(=O)N2C[C@H](C#Cc3ccc(CO)nc3)CC[C@H]2C)c1
Ki (Orexin receptor type 2 [1]): 150 nM
Ki [2]: 339 nM

Cc1ccc(-n2nccn2)c(C(=O)N2C[C@H](C#Cc3cccc(CO)c3)CC[C@H]2C)c1
Ki (Orexin receptor type 2 [1]): 0.53 nM
Ki [2]: 0.56 nM
IC50 [3]: 6.3 nM
IC50 (Orexin receptor type 2 [4]): 6.3 nM
IC50 (Cytochrome P450 3A4 [22]): 4000 nM
